Experimental data collected from several papers.
Cell line: HepG2
Observed: cell growth or viability

With `Cc1ccc2nc(-c3cccnc3)[nH]c2c1` the IC50 was 68.4 µM (MTT; 48 h).
The viability of `CCOC(=O)c1ccc(-n2c(-c3ccc(C)cc3)cc(-c3ccc(O)cc3)c(C#N)c2=O)cc1` is reported as 88% (MTT; 3.125 µM; 24 h).
`COc1ccc(NC(=O)c2c(Nc3ccccc3)sc(C#N)c2NC(=O)CNc2ccccc2[N+](=O)[O-])cc1` gave a viability of 92.5% (SRB; 10 nM; 48 h).
With `Cc1cc(=O)oc2ccc(-c3cc(-c4cccc(Cl)c4)nc(N)n3)c(O)c12` the inhibition was 31% (MTT; 128 µg/mL; 72 h).
`O=C(CN1C(=O)/C(=C/c2ccccc2F)SC1=S)Nc1ccccc1` gave an inhibition of 7.65% (MTT; 10 µM).
`Cc1cc(=O)oc2ccc(-c3cc(-c4ccc(Br)cc4)nc(N)n3)c(O)c12` has an inhibition of 0% (MTT; 8 µg/mL; 72 h).
For `COc1ccc(NC(=O)c2c(Nc3ccccc3)sc(C(=O)NN=Cc3ccc(Br)cc3)c2NC(C)=O)cc1`, the viability was 92.7% (SRB; 10 nM; 48 h).
`CC(=O)Nc1cccc(-n2c(=O)n(C3CC3)c(=O)c3c(Nc4ccc(I)cc4F)n(C)c(=O)c(C)c32)c1` has a viability of 96.4% (resazurin; 1.56 nM; 72 h).
The inhibition of `COc1cc2c(c(OC)c1OC)-c1ccc(OC)c(=O)cc1[C@@H](NC(C)=O)CC2` is reported as 56.4% (MTT; 10 µM).
`COc1ccc(NC(=O)c2c(Nc3ccccc3)sc(C(=O)NN=Cc3ccc(Cl)cc3)c2NC(C)=O)cc1` gave a viability of 95.2% (SRB; 10 nM; 48 h).
The EC50 of `CCn1cc(-c2nc(C)no2)c(=O)c2cc(F)c(N3CCCC(C)C3)cc21` (stereo not drawn) is reported as greater than 40 µM (ATP luminescence; 48 h).
With `Clc1ccc(-c2nc3ccccc3[nH]2)cc1` the IC50 was 51.5 µM (MTT; 48 h).
For `CCCC1CCN(c2cc3c(cc2F)c(=O)c(C(=O)OCC)cn3CC)CC1`, the EC50 was greater than 40 µM (ATP luminescence; 48 h).
The IC50 of `COc1ccc(-c2nc3ccccc3[nH]2)cc1O` is reported as 64.2 µM (MTT; 48 h).
With `CCOC(=O)c1ccc(-n2c(C)cc(/C=C/c3ccc(OCC)cc3)c(C#N)c2=O)cc1` the viability was 40.7% (MTT; 100 µM; 24 h).
The viability of `COc1ccc(NC(=O)c2c(Nc3ccccc3)sc(C#N)c2NC(=O)CNc2ccc(OC)c(OC)c2)cc1` is reported as 96.1% (SRB; 10 nM; 48 h).
`O=C(N/N=C/c1cccn1CCN1CCCCC1)Nc1cc2c(Nc3ccc(F)c(Cl)c3)ncnc2cc1O[C@H]1CCOC1` has an IC50 of 0.59 µM (MTT; 72 h).
The viability of `COc1ccc(NC(=O)c2c(Nc3ccccc3)sc(C(=O)NN=Cc3ccccc3)c2NC(C)=O)cc1` is reported as 65.3% (SRB; 10 µM; 48 h).
`CCOC(=O)c1ccc(NC(=O)C2=C3C(=Nc4ccccc43)NC2=O)cc1` has a viability of 90.2% (MTT; 6.25 µM; 24 h).
For `COc1ccc(NC(=O)c2c(Nc3ccccc3)sc(C#N)c2NC(=O)CNc2ccc(O)cc2)cc1`, the viability was 85.6% (SRB; 0.1 µM; 48 h).
With `COc1ccc(-c2nc3ccccc3[nH]2)cc1OC` the IC50 was 44.1 µM (MTT; 48 h).
`Cc1cc(Nc2ccc(C(=O)N/N=C/c3ccc(N(C)C)cc3)cc2)c2cccc(O)c2n1` has an inhibition of 40.8% (MTT; 20 µM).
The viability of `COc1ccc(NC(=O)c2c(Nc3ccccc3)sc(C#N)c2NC(=O)CNc2ccccc2)cc1` is reported as 88.6% (SRB; 1 µM; 48 h).
`CCOC(=O)c1ccc(-n2c(C)cc(C)c(C#N)c2=O)cc1` gave a viability of 51.2% (MTT; 50 µM; 24 h).
